Measured values gathered from unrelated publications.
Target: Cyclin-dependent kinase 8 (CDK8, Homo sapiens, UniProt P49336)

SMILES | assay | setting | remaining binding [%]
N#CC1(c2ccccn2)CCN(Cc2cc(C(=O)N3CCCC3)c(=O)n3ccccc23)CC1 | cell-free assay, competition with immobilised ligand | 1 µM | 100
COc1cnc(Nc2cccc(S(N)(=O)=O)c2)nc1N1CCN(c2ccccc2)CC1 | binding, competition with immobilised ligand | 1 µM | 95
C[C@@H]1CCN(c2nccc(-c3cnn4ncccc34)n2)C1 | binding | 1 µM | 51
CCOCCn1cc(C(=O)Nc2ccc(-n3nc(-c4cccnc4)cc3C(F)(F)F)cn2)ccc1=O | cell-free assay, competition with immobilised ligand | 1 µM | 100
CCN1CCN(Cc2ccc(C(=O)Nc3ccc(C)c(Oc4ccc5c(c4)CC(=O)N5)c3)cc2C(F)(F)F)CC1 | binding, competition with immobilised ligand | 1 µM | 67
Cc1cnn2ncc(-c3ccnc(N(C)C)n3)c2c1 | binding | 1 µM | 93
CC(=O)C1=C(C)N(c2cccc(C(F)(F)F)c2)C(=O)N[C@@H]1c1ccc(C#N)nc1 | cell-free assay, competition with immobilised ligand | 1 µM | 65.3
N[C@@H]1CCN(c2nccc(-c3cnn4ncccc34)n2)C1 | binding | 1 µM | 100
c1cncc(-c2cccc(Nc3nccc(NC4CCCCC4)n3)c2)c1 | binding, competition with immobilised ligand | 10 µM | 66
CN(C)c1nccc(-c2cnn3ncccc23)n1 | binding | 1 µM | 100
CC1=C(C#N)C(c2ccc3c(c2)c(NC(=O)c2ccccc2C)nn3C)C(C#N)=C(C)N1 | cell-free assay, competition with immobilised ligand | 1 µM | 97
CN(CCCC(F)(F)F)c1nccc(-c2cnn3ncccc23)n1 | binding | 1 µM | 100
CNC(=O)[C@@H]1CC[C@@H](n2c(-c3ccc4cnccc4c3)nc3ccc(C(=O)NCc4cccc(C(N)=O)c4)cc32)C1 | binding, competition with immobilised ligand | 1 µM | 100
COc1ccc2c(O[C@@H]3C[C@H]4C(=O)N[C@]5(C(=O)O)CC5/C=C\CCCCC[C@H](NC(=O)OC5CCCC5)C(=O)N4C3)cc(-c3csc(NC(=O)C(C)C)n3)nc2c1C (some centres unmarked) | cell-free assay, competition with immobilised ligand | 1 µM | 68
Cc1cnc(Nc2ccc(C(=O)N3CCC(N4CCCC4)CC3)cc2)nc1-c1cc2ccccc2s1 | binding, competition with immobilised ligand | 1 µM | 89
O=C(Nc1c[nH]nc1C(=O)NC1CCNCC1)c1cc(F)cc(F)c1 | binding, competition with immobilised ligand | 1 µM | 97
O=C(NCCCN1CCOCC1)c1ccc(Nc2ncc(Cl)c(-c3ccc(Cl)s3)n2)cc1 | binding, competition with immobilised ligand | 1 µM | 100
CN(c1nccc(-c2cnn3ncccc23)n1)C1CC1 | binding | 1 µM | 100
C[C@H](NC(=O)c1cnc2n1[C@](C)(Cc1ccc(C#N)cc1)C(=O)N2c1cc(Cl)c(F)c(Cl)c1)C(=O)NC1(c2ccccn2)CC1 | cell-free assay, competition with immobilised ligand | 1 µM | 100
O=C(c1ccc(Nc2ncc(Cl)c(-c3cc4ccccc4s3)n2)cc1)N1CCC(N2CCCC2)CC1 | binding, competition with immobilised ligand | 1 µM | 100
